Converted amounts (≈) assume the structure as drawn. The source made the active and inactive calls. The calls are words filed in the database; no cut-off is given here.
Key:
[1] = Passive permeability in MDCK2-MDR1 cells transduced with BacMam2-BCRP at 3 uM after 90 mins by Transwell assay; format: ADME, cell-based, Canis lupus familiaris, MDCK-MDR1; conditions: dog; read-out: permeability
In short: (§1)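 MDCKII-MDR1 cells transduced with BacMam2-BCRP and grown in Transwells. Compound at 3 μM, in duplicate, was incubated 90 min A→B (and B→A) with and without GF120918 (5 μM, dual P-gp/BCRP inhibitor). Passive permeability (Pexact, nm/s) was calculated by an equation from earlier work. The permeability ratio is A→B permeability with GF120918 over A→B permeability without it.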

[2] = Fraction unbound in Han-Wistar SOA rat model blood at 2 mg/kg administered via oral gavage by UPLC/MS/MS analysis; format: ADME, organism-based
[3] = Fraction unbound in Han-Wistar SOA rat model brain at 2 mg/kg administered via oral gavage by UPLC/MS/MS analysis; format: ADME, organism-based
[4] = Ratio of passive permeability in presence of dual P-gp/BCRP inhibitor GF120918 to absence of GF120918 in MDCK2-MDR1 cells transduced with BacMam2-BCRP at 3 uM after 90 mins by Transwell assay; format: ADME, cell-based, Canis lupus familiaris; conditions: dog, mdck2-mdr1, 1.5 h; in short: as §1
[5] = Solubility of compound in fasted state simulated intestinal fluid measured after 4 hrs; format: physicochemical
In short: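 Solubility in FaSSIF, read after 4 h incubation.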

[6] = Ratio of brain dose normalized AUC (0 to 7 hrs) to […] dose normalized AUC (0 to 7 hrs), Kp of the compound in Han-Wistar SOA rat model at 2 mg/kg administered via oral gavage by UPLC/MS/MS analysis; format: ADME, organism-based
In short: (§2)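 Male Han-Wistar rats given a single 2 mg/kg oral gavage as a suspension in DMSO:1% methylcellulose (1:99). Blood was taken by cardiac puncture under isoflurane at 0.25–7 h, diluted 1:3 with water, and brains were homogenized in 3-fold PBS. Samples were extracted by acetonitrile protein precipitation and quantified by UPLC/MS/MS. Kp = brain DNAUC0-7h/blood DNAUC0-7h; Kp,uu = Kp×Fu,br/Fu,bl.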

[7] = target: T1, C-X-C chemokine receptor type 2 (Homo sapiens, UniProt P25025); assay: Antagonist activity at CXCR2 in human whole blood assessed as inhibition of GROalpha-stimulated CD11b upregulation preincubated for 15 mins followed by GROalpha stimulation measured after 15 mins by FITC-staining based FACS analysis
T1 sequence (P25025 whole entry): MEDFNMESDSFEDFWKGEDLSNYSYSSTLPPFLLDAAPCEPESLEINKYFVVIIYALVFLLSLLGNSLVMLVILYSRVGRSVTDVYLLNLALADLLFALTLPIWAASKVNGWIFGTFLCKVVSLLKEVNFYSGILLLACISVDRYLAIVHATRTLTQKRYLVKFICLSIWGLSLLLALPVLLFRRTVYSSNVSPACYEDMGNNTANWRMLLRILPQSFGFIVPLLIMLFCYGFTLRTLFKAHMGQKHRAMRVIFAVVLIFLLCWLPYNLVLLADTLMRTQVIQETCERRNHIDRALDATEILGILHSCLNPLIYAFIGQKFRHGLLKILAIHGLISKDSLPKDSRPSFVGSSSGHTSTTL

[8] = tested on: Blood; assay: Dose normalized AUC (0 to 7 hrs) in Han-Wistar SOA rat model blood at 2 mg/kg administered via oral gavage by UPLC/MS/MS analysis; format: ADME, organism-based; conditions: in vivo
In short: (§3)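 Male Han-Wistar rats were given 2 mg/kg by oral gavage as a suspension in DMSO:1% methylcellulose (1:99). Blood (cardiac puncture, EDTA-K2, under isoflurane) and brains were collected at 0.25–7 h. Brain was homogenised in 3-fold PBS, samples were protein-precipitated and quantified by UPLC/MS/MS.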

[9] = tested on: Brain; assay: Dose normalized AUC (0 to 7 hrs) in Han-Wistar SOA rat model brain at 2 mg/kg administered via oral gavage by UPLC/MS/MS analysis; format: ADME, organism-based; conditions: in vivo; in short: as §3
[10] = Efflux ratio of passive permeability in MDCK2-MDR1 cells transduced with BacMam2-BCRP at 3 uM after 90 mins by Transwell assay; format: ADME, cell-based, Canis lupus familiaris, MDCK-MDR1; conditions: dog
In short: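 MDCKII-MDR1 cells transduced with BacMam2-BCRP in Transwells. Compound at 3 μM was measured in duplicate, A→B and B→A, after 90 min, with and without 5 μM GF120918. ER = B→A/A→B permeability without inhibitor. System qualified with amprenavir and dantrolene ERs.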

[11] = target: T1, C-X-C chemokine receptor type 2; assay: Antagonist activity at TEV protease cleavage site linked GAL4-VP16-fused recombinant human CXCR2 expressed in cells assessed as inhibition of […] human CXCL1-stimulated beta-arrestin recruitment by CCF4-AM-fluorescence based FRET assay; format: cell-based; conditions: read-out: pIC50 (converted)
In short: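 Stable cell line expressing recombinant human CXCR2 linked to a TEV site and Gal4-VP16. Cells were starved 24 h at 37 °C, 5% CO2, then resuspended at ~200,000 cells/mL. They were given compound in DMSO (concentration-response), stimulated with 80 nM hCXCL1 and incubated overnight at 37 °C. CCF4-AM substrate was then added for 2 h at RT in the dark.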

[12] = Oral bioavailability in Wistar rat at 2.38 mg/kg measured up to 4 hrs after dose; format: ADME, organism-based; conditions: in vivo
[13] = Clearance in Wistar rat blood at 1.01 mg/kg, iv measured up to 4 hrs post dose; format: ADME, organism-based
[14] = tested on: Rattus norvegicus; assay: Dose normalized AUC (0 to infinity) in Wistar rat at 1.01 mg/kg, iv measured up to 4 hrs post dose; format: ADME, organism-based; conditions: in vivo
[15] = Elimination half life in Wistar rat at 1.01 mg/kg, iv measured up to 4 hrs post dose; format: ADME, organism-based; conditions: in vivo, read-out: beta t1/2 (converted)
[16] = Unbound brain-to-blood concentration ratio in Han-Wistar SOA rat model at 2 mg/kg administered via oral gavage by UPLC/MS/MS analysis; format: ADME, organism-based; conditions: read-out: K(p,uu,brain); in short: as §2
[17] = tested on: Rattus norvegicus; assay: Dose normalized AUC (0 to infinity) in Wistar rat at 2.38 mg/kg, po measured up to 4 hrs post dose; format: ADME, organism-based; conditions: in vivo
[18] = Cmax in Wistar rat at 2.38 mg/kg, po measured up to 4 hrs post dose; format: ADME, organism-based; set-up: dose 2.38 mg/kg, route oral; conditions: in vivo
[19] = Tmax in Wistar rat at 2.38 mg/kg, po measured up to 4 hrs post dose; format: ADME, organism-based; conditions: in vivo
[20] = Volume of distribution at steady state in Wistar rat at 1.01 mg/kg, iv measured up to 4 hrs post dose; format: ADME, organism-based; conditions: in vivo, read-out: Vdss
[21] = target: C-X-C chemokine receptor type 2 (Mus musculus) (UniProt P35343); assay: Antagonist activity at CXCR2 in C57 mouse whole blood assessed as inhibition of GROalpha-stimulated CD11b upregulation at 10 uM preincubated for 2 hr followed by GROalpha stimulation measured after 10 mins by FITC-staining based FACS analysis
[22] = target: C-X-C chemokine receptor type 2 (Mus musculus, UniProt P35343); assay: Antagonist activity at CXCR2 in C57 mouse whole blood assessed as inhibition of GROalpha-stimulated CD11b upregulation preincubated for 2 hr followed by GROalpha stimulation measured after 10 mins by FITC-staining based FACS analysis
C-X-C chemokine receptor type 2 (Mus musculus, UniProt P35343), sequence (P35343 whole entry): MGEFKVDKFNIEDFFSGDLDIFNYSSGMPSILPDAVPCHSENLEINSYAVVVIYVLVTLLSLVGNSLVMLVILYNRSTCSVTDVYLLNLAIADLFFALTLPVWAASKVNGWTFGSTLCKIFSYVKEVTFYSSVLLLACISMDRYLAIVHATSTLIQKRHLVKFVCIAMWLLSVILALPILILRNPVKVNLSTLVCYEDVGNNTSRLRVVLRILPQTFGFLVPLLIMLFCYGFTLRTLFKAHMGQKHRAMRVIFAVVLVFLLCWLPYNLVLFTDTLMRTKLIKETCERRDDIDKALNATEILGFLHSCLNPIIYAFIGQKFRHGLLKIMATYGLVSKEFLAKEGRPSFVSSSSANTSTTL

C-X-C chemokine receptor type 2 (Mus musculus), sequence (P35343 whole entry): as above

Structure (SMILES)	Papp at 1.5 h, 3 µM [1] [×10⁻⁶ cm/s]	fraction unbound [2]	fraction unbound [3]	Ratio [4]	solubility at 4 h [5] [µg/mL]	Kp [6]	IC50 [7] [nM]	AUC/dose [8] [ng·h/mL/mg/kg]	AUC/dose [9] [ng·h/g/mg/kg]	IC50 [11] [nM]	Kp uu [16]	further results
CC1=CCC[C@H]1NC(=O)Nc1ccc(Cl)c(S(=O)(=O)[C@H]2C[C@H](N(C)C)C2)c1O	20.3	0.05	0.137	3.4	387 (≈ 905 µM)	0.06	126	2580	161			
CC1=CCC[C@H]1NC(=O)Nc1ccc(Cl)c(S(=O)(=O)C(C)(C)CF)c1O	65.4	0.011	0.034		3 (≈ 7.41 µM)	0.16	100	614	97	0.631	0.48	efflux ratio at 1.5 h, 3 µM [10]: 0.87; bioavailability [12]: 88%; clearance [13]: 15.7 mL/min/kg; AUC/dose [14]: 1071 ng·h/mL/mg/kg; half-life [15]: 150 min; AUC/dose [17]: 961 ng·h/mL/mg/kg; Cmax [18]: 292 ng/mL; Tmax [19]: 2.5 h; Vd [20]: 2.2 L/kg
CC1=CCC[C@H]1NC(=O)Nc1ccc(Cl)c(S(=O)(=O)C(C)(C)C)c1O	36.4			1.5	1.2 (≈ 3.1 µM)		316			1		
CC1=CCC[C@H]1NC(=O)Nc1ccc(Cl)c(S(=O)(=O)C(C)(C)C(F)(F)F)c1O	33.9	0.007	0.021	1.6	3.4 (≈ 7.71 µM)	0.2		535	107	0.501	0.59	
CC[C@@H](Nc1c(Nc2cccc(C(=O)N(C)C)c2O)c(=O)c1=O)c1ccc(C)o1 [NAVARIXIN ANHYDROUS]												inhibition [21]: Active; IC50 [22]: 8.1 nM
CC1=CCC[C@H]1NC(=O)Nc1ccc(C#N)c(S(=O)(=O)C(C)(C)C)c1O	9	0.034	0.116	4	686 (≈ 1820 µM)	0.03	158	2575	73			
CC1=CCC[C@H]1NC(=O)Nc1ccc(Cl)c(S(=O)(=O)C(C)(C)[C@@H]2CCOC2)c1O	12.7			4.5	24.6 (≈ 55.5 µM)					1.26		
CC1=CCC[C@H]1NC(=O)Nc1ccc(Cl)c(S(=O)(=O)[C@]2(C)CCOC2)c1O	25.2	0.036	0.106	2.4	20.5 (≈ 49.4 µM)	0.08	158	788	60.5		0.23	
CC1=CCC[C@H]1NC(=O)Nc1ccc(C#N)c(S(=O)(=O)C(C)(C)CC(F)(F)F)c1O	3			4.3	408 (≈ 916 µM)		1000			0.158		
CC1=CCC[C@H]1NC(=O)Nc1ccc(Cl)c(S(=O)(=O)C(C)(F)F)c1O	34.8	0.0065	0.051	2.4	50.8 (≈ 129 µM)	0.06	631	4331	243			
CC1=CCC[C@H]1NC(=O)Nc1ccc(Cl)c(S(=O)(=O)C(C)(C)[C@H]2CCOC2)c1O	33.1	0.016	0.033		25.2 (≈ 56.9 µM)	0.21	316	63.8	13.4	1.58	0.42	efflux ratio at 1.5 h, 3 µM [10]: 2.2
CC1=CCC[C@H]1NC(=O)Nc1ccc(Cl)c(S(=O)(=O)[C@H]2C[C@H](N3CCCC3)C2)c1O	20.5	0.0065	0.114	2.8	758 (≈ 1670 µM)	0.03	100	11721	296			

Source: ChEMBL document CHEMBL4033786, “Discovery of Novel 1-Cyclopentenyl-3-phenylureas as Selective, Brain Penetrant, and Orally Bioavailable CXCR2 Antagonists” (J Med Chem, 2018)
